Experimental findings from PMC3855444 (Bioorganic & medicinal chemistry, 2013) are described below.

In assay [1] the test system is hepatitis C virus (JFH-1). Format: cell-based. To be noted: Huh7.5.1 cells infected with JFH-1 (MOI 0.05), HCV core protein at 72 h. A digest of the protocol: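 Huh7.5.1 cells (150,000 per well) were plated and infected with JFH-1 the next day at 0.05 focus forming units per cell. After 5 h the inoculum was replaced with fresh medium containing test compound at three concentrations chosen from the 72 h ATP-based cytotoxicity data. Lysates were harvested 72 h later, loaded at equal total protein, and probed for HCV core by Western blot.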

For assay [2], the system named is UDP-glucuronosyltransferase (UGT). Format: in vitro ADME, human. To be noted: 100 μM, HLM.

On to `COc1cc(O)c2c(c1)O[C@H](c1ccc3c(c1)O[C@@H](CO)[C@H](c1ccc(O)c(OC)c1)O3)[C@@H](O)C2=O` [compound 8, 7-O-Methylisosilybin B], for which, in assay [1], the “anti-HCV activity upon methylation relative to the corresponding parent compound” value is on record as “slight enhancement”.

As for `COc1cc(O)c2c(c1)O[C@H](c1ccc(O)c3c1[C@@H](CO)[C@H](c1ccc(O)c(OC)c1)O3)[C@@H](O)C2=O` [compound 12, 7-O-Methylisosilychristin], the “anti-HCV activity upon methylation relative to the corresponding parent compound” value in assay [1] is on record as “improved anti-HCV activity”. Also, the “inhibition of UGT activity, parent versus methylated analogue, in words” value in assay [2] is “more potent than isosilychristin (11)”.

With `COc1cc(O)c2c(c1)O[C@H](c1ccc3c(c1)O[C@H](CO)[C@@H](c1ccc(O)c(OC)c1)O3)[C@@H](O)C2=O` [compound 6, 7-O-Methylisosilybin A], the “anti-HCV activity upon methylation relative to the corresponding parent compound” value in assay [1] was “reduced”.

In the case of `COc1cc(O)c2c(c1)O[C@H](c1ccc3c(c1)O[C@@H](c1ccc(O)c(OC)c1)[C@H](CO)O3)[C@@H](O)C2=O` [compound 4, 7-O-Methylsilybin B], the “anti-HCV activity upon methylation relative to the corresponding parent compound” value in assay [1] is “reduced”.

With `COc1cc(O)c2c(c1)O[C@H](c1ccc3c(c1)O[C@H](c1ccc(O)c(OC)c1)[C@@H](CO)O3)[C@@H](O)C2=O` [compound 2, 7-O-Methylsilybin A], in assay [1], the “anti-HCV activity upon methylation relative to the corresponding parent compound” value is on record as “retained”.

Consider `COc1cc(O)c2c(c1)O[C@H](c1cc(O)c3c(c1)[C@@H](CO)[C@H](c1ccc(O)c(OC)c1)O3)[C@@H](O)C2=O` [compound 10, 7-O-Methylsilychristin], for which the “anti-HCV activity upon methylation relative to the corresponding parent compound” value in assay [1] is “improved anti-HCV activity”.
